Assay outcomes: PubChem BioAssay, several laboratories
PfM18AAP inh = PfM18AAP inhibitors, malaria aminopeptidase, primary screen, biochemical, QFRET, recombinant enzyme | M18 aspartyl aminopeptidase (Plasmodium falciparum 3D7) | inhibition, % at 7.35 µM | H-Glu-NHMec fluorogenic cleavage | 290,000 tested, 1.2% active;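 active = inhibition above the campaign mean inhibition over all tested compounds plus 3 SD, cut at about 28% in these data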;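 also: 0% = plate median of test compound wells and 100% = 2 mM ZnCl2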
EBNA-1 inh = EBNA-1 DNA-binding inhibitors, primary screen, biochemical, fluorescence polarization; inhibition, % at 14.8 µM; 300,000 tested, 0.34% active; in the data active = inhibition above about 28%
ZTA DNA inh = ZTA (EBV) inhibition in EBNA-1 counter-screen | ZTA-DNA binding, fluorescence polarization | inhibition, % at 11 µM | 320,000 tested, 0.15% active | AID 2234; in the data active = inhibition above about 33%
Target sequence (P03206 whole entry, looked up): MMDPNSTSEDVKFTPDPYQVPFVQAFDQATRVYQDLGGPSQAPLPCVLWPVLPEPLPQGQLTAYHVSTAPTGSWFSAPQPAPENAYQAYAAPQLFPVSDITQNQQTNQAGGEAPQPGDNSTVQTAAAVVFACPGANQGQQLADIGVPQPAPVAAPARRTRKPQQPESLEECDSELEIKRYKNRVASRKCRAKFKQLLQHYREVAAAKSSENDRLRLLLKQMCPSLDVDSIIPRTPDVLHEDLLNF
HCV core dimer = inhibitors of HCV core protein dimerization, primary screen, biochemical, TR-FRET, high-throughput. TR-FRET GST/Flag-core106 dimerization, 1536-well. inhibition, % at 5 µM. 300,000 tested, 0.33% active;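 active = inhibition above the mean of all tested compounds plus 3 SD, set per screening campaign, cut at about 45% in these data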
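Assay system: tagged HCV core106 pair (GST and Flag); medium: KF-containing HEPES buffer, pH 7.45, DTT, CHAPS, BSA; also added: Eu donor and XL665 acceptor anti-tag antibodies; dosing: 5 µM single dose; timing: compound-protein-antibody incubation 4 h at 22.5 °C; signal: TR-FRET 671 and 617 nm emission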
HCV NS3 hel inh = inhibitors of HCV NS3 helicase, primary screen, biochemical, Cy5 molecular beacon fluorescence | Hepatitis C virus NS3 helicase | NS3 helicase DNA unwinding | inhibition, % at 10.9 µM | 290,000 tested, 0.56% active | AID 1800, 2009;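 active = inhibition above the mean of all tested compounds plus 3 SD, set per campaign, cut at about 35% in these data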;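 also: 0% = DMSO wells and 100% = thioflavine S control wells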
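Measured by: Cy5 fluorescence, 0 and 60 min reads / Assay system: NS3 helicase fragment of HCV / Control set: low DMSO, high thioflavine S at 110 µM / Times: 1 h reaction at 25 °C, ATP-initiated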
ALR inh = inhibitors of human ALR sulfhydryl oxidase, primary screen, biochemical, H2O2 detection, HRP-luminol luminescence, single point. 290,000 tested, 3.8% active. inhibition, % (test concentration not listed). AID 485317, 2010. purified ALR, DTT oxidation. FAD-linked sulfhydryl oxidase ALR (Homo sapiens), P55789;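 active = mean replicate inhibition above about 79%, with every replicate also reaching it, limit read from the data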
Target sequence (P55789 whole entry, looked up): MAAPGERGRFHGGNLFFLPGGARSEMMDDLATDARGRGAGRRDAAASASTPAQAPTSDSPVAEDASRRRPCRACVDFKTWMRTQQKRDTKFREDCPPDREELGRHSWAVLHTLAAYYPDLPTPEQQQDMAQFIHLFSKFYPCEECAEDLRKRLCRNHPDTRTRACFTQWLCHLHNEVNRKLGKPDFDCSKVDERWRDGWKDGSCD
EBNA-1 inh conf = EBNA-1 DNA-binding inhibitors, retest, confirmation, biochemical, fluorescence polarization, triplicate | shares compounds with EBNA-1 inh | inhibition, % at 14.8 µM | 830 tested, 35% active | Recombinant EBNA-1 DBD, Cy5-DNA fluorescence polarization;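 active = mean inhibition across replicates above a set limit taken from the earlier primary screen, cut at about 28% in these data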;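 also: plate controls were EBNA-1 protein with DMSO for no effect and wells lacking EBNA-1 for full effect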
ZTA counter trip = EBV Zta DNA binding inhibitors, counter-screen for EBNA-1 inhibitor project, biochemical, fluorescence polarization, triplicate; inhibition, % at 11.1 µM; Zta-ZRE DNA binding, Cy5 fluorescence polarization; shares compounds with EBNA-1 inh; AID 2328, 2010; 830 tested, under 10 active;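 active = mean inhibition over triplicates above a set limit taken from the primary EBNA-1 screen, cut at about 37% in these data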;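 also: purified full length Zta protein with Cy5 labeled ZRE DNA probe; 0% = Zta with DMSO and 100% = wells lacking Zta protein; inhibitors lower polarization by freeing the labeled DNA probe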
* hit, by the source's call; / = no result given. Sampled rows, rich in hits. Any-hit rate of the full collection: about 5.2%.

SMILES | PfM18AAP inh | EBNA-1 inh | ZTA DNA inh | HCV core dimer | HCV NS3 hel inh | ALR inh | EBNA-1 inh conf | ZTA counter trip
COc1ccc(NC(=O)COc2ccc3c(C)cc(=O)oc3c2)cc1S(=O)(=O)N1CCCCC1 | / | 101* | 17 | 10 | / | / | 67* | 10
Cc1cnc(C(=O)Nc2ccc(S(=O)(=O)N(C(C)C)C(C)C)cc2)cn1 | 0 | 28* | 0 | -9 | -1 | -11 | -1 | 0
COc1ccc(-n2ncc3c(=O)n(CC(=O)N4c5ccccc5CC4C)cnc32)cc1 (centres undefined) | -3 | 31* | 1 | 7 | 7 | / | 1 | 4
CCOC(=O)c1ccc(NC(=O)Cn2c(-c3nonc3N)nc3ccccc32)cc1 | -4 | 31* | 27 | 15 | 9 | -35 | 32* | 19
COc1ccccc1NC(=S)N(Cc1ccco1)Cc1cc2cc(C)ccc2[nH]c1=O | -4 | 42* | -22 | 4 | 14 | -4 | -2 | -13
Cc1ccc(Nc2nc(C(=O)NCc3ccco3)cs2)cc1 | 12 | 1 | -5 | 2 | 6 | 17 | / | /
Cc1ccccc1-c1nsc(SCC(=O)Nc2ccc3c(c2)OCO3)n1 | -14 | 31* | 10 | 0 | 6 | -9 | 18 | 14
COc1cccc(NC(=O)CN(C)C(=O)CCCc2c[nH]c3ccccc23)c1 | / | / | 4 | / | / | / | / | /
COc1ccc(NC(=O)c2cccc(NC(=O)c3ccccc3)c2)cc1 | -9 | 68* | -13 | -3 | -8 | 7 | -5 | -4
NS(=O)(=O)c1ccc(CCNC(=O)c2cc(-c3ccccn3)nc3ccc(Br)cc23)cc1 | -1 | 43* | -1 | 22 | 5 | -26 | 36* | 3
COc1ccc(CNC(=O)CN2C(=O)C3CCCN3c3ncc(Cl)cc32)cc1 (centres undefined) | 4 | 29* | 20 | 11 | -5 | -23 | -8 | -2
CC1CCCC(C)N1S(=O)(=O)c1ccc(NC(=O)CCn2cnc3ccccc3c2=O)cc1 (centres undefined) | -6 | 48* | -9 | -1 | -3 | -9 | 52* | 2
COC(=O)CSc1ncnc2c1sc1nc(N3CCOCC3)c3c(c12)CCCC3 | -2 | -10 | 1 | 31 | -2 | 3 | / | /
O=C(Cc1ccccc1)N/N=C/c1ccc(OCC(=O)Nc2ccccc2)cc1 | -1 | -8 | -3 | -6 | -10 | 1 | / | /
CCC(C)[C@H](NC(=O)N1CC(=O)Nc2ccccc21)C(=O)Nc1nccs1 (some centres undefined) | -3 | -15 | -20 | -53 | 23 | 4 | / | /
CC(C)CCNC(=O)C1CC(=O)N(CCc2ccccc2)C1 (centres undefined) | -10 | 0 | -3 | 6 | -5 | -8 | / | /
CCOc1ccc(N(Cc2cc3ccc(C)cc3[nH]c2=O)S(=O)(=O)c2ccccc2)cc1 | -5 | -8 | -5 | 15 | -26 | -10 | / | /
O=C(CSC(=S)N1CCCCC1)Nc1nc(-c2ccccc2)c(-c2ccccc2)o1 | -5 | 36* | 26 | 12 | 3 | -4 | 6 | -1
CC1(C)CN(C(Cc2ccccc2)C(N)=O)C1=O (centres undefined) | -3 | -2 | -1 | -1 | 5 | 0 | / | /
O=C(CCn1c(=S)[nH]c2ccccc2c1=O)Nc1cccc(Cl)c1 | 2 | 28* | 7 | 3 | -1 | -5 | 15 | 5
COc1ccc(S(=O)(=O)Oc2cccc(C(=S)N3CCOCC3)c2)cc1 | 6 | 1 | 1 | -9 | 7 | 3 | / | /
